Hits are enriched below; roughly 1.9% of the tested compounds scored in any of these assays.
procasp3 activ: activates human procaspase-3; P42574; recombinant procaspase-3 D3A, Ac-DEVD-pNA absorbance 405 nm; activation, % at 8.5 µM; 330,000 tested, 0.11% active;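 active = activation above the mean of all tested compounds plus 3 SD, cut at about 21% in these data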
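Evaluation: percent activation relative to control range; Material: Procaspase-3 D3A mutant, all three cleavage aspartates alanine; Compound: single dose, 8.5 µM nominal compound, 0.8% DMSO; Replication: one well per compound; Signal: absorbance at 405 nm, 0 and 120 min; Schedule: 1 h preincubation plus 2 h reaction at 25 °C.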
proCasp7 act: activates human procaspase-7, counter-screen for procaspase-3 activators; activation, % at 8.5 µM; recombinant procaspase-7, Ac-DEVD-pNA absorbance 405 nm; D23A/D198A/D206A triple mutant, cannot self-cleave; scale: DMSO 0, 5 µM enzyme 100; 330,000 tested, 0.093% active; P55210;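 active = percent activation above the screen-wide mean plus 3 SD, cut at about 25% in these data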
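Material: Procaspase-7 triple mutant (PC-7 D3A) | Quantity: 2 µM procaspase-7 mutant as dispensed | Reagent: DEVD-pNA substrate | Times: 1 h preincubation, 2 h reaction | Technique: 405 nm absorbance of p-nitroaniline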
FXN GAA850 act: frataxin GAA850 promoter activation; HEK293 lucGAA850 FXN promoter luciferase reporter, 24 h; percent of 10 µM SAHA response; activation, % at 6 µM; 360,000 tested, 0.56% active; AID 540364;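 active = activation above the average of all compounds screened plus 3 SD, cutoff fixed separately per campaign, cut at about 7.5% in these data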
Calb FLC: affects C. albicans growth with fluconazole | C. albicans CaCi-2 + fluconazole, Alamar Blue growth, 48 h | growth inhibition, % (test concentration not listed) | 300,000 tested, 0.57% active;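 active = growth inhibition above about 58% in most replicates, limit read from the data, passing the limit was not always enough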;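 note: all wells also contain fluconazole at 8 µg/ml as a sub-toxic cotreatment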
Neddylation inh: blocks human cullin neddylation; TR-FRET cullin neddylation, biochemical; P61081+Q13564; AID 651699; 360,000 tested, 0.58% active; inhibition, % at 25 µM; in the data active = inhibition above about 36%
HIF activator: HIF pathway transcriptional activation; activation, % at 7.5 µM (by protocol); AID 1910; U2OS HRE-luciferase reporter, luminescence; normalized: DMSO 0%, desferrioxamine 100%; 300,000 tested, 0.32% active;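 active = mean activation of at least 10% of the iron chelator positive control signal, with at least half of replicates also reaching 10%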
Neddyl inh conf: cullin neddylation inhibition, confirmation. shares compounds with Neddylation inh. TR-FRET cullin neddylation biochemical assay. calls only at 25 µM. 1,800 tested, 13% active. AID 652217; in the data active = inhibition above about 40%;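 note: neddylation substrate is the cullin 1 ring ligase complex with SKP2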
A number is an active result; 0 = inactive; - = no result shown; + = active, no number.

SMILES	procasp3 activ	proCasp7 act	FXN GAA850 act	Calb FLC	Neddylation inh	HIF activator	Neddyl inh conf
CC1(C)Cc2c(sc3c2C(=O)NC(c2cccnc2)N3)CO1 (stereo not given)	0	0	0	0	43.0	0	0
Cc1ccc(CN2C(=O)NC(=O)C3(Cc4c(nc5ccccn5c4=O)N4CCCCCC43)C2=O)cc1 (stereo not given)	0	0	0	0	44.0	0	0
C=CCOC(=O)c1ccccc1N	0	0	0	-	44.6	-	0
CCOc1ccc2[nH]c(=O)c(CN(CCO)C3(c4nnnn4C4CCCCC4)CCCCC3)cc2c1	0	0	0	0	38.9	0	0
CCN(CC)c1ccc(N=Cc2c(O)n(CCC3=CCCCC3)c(=O)[nH]c2=O)cc1	0	0	0	0	0	0	-
O=C(N/N=C/c1c(O)n(CCc2ccccc2)c(=O)[nH]c1=O)c1ccccc1	0	0	0	0	43.7	0	0
Cc1ccc(-c2cc(-c3ccc(C)cc3)[n+](-c3ccc(C(=O)[O-])cc3)c(-c3ccc(C)cc3)c2)cc1	0	0	0	0	40.4	0	+
NC(Cc1ccc(O)cc1)C(=O)NN=Cc1ccc(N(CCCl)CCCl)cc1 (stereo not given)	-	-	0	-	40.9	-	0
CC1=C2CCC3C(CCC4=CC(=O)CCC43C)C2CC1 (stereo not given)	-	-	0	-	0	-	-
Nc1ccccc1C(=O)OCCOc1ccccc1	0	0	0	-	-	-	-
O=C1NC(c2cccnc2)Nc2sc3c(c21)CCCC3 (stereo not given)	0	0	0	0	40.6	0	0
NN=C(N)N	0	0	0	-	0	-	-
CC/C(=N\NC(=O)c1ccccc1)c1c(O)n(Cc2ccccc2)c(=O)[nH]c1=O	0	0	0	0	39.2	0	0
CC(CCN1CC1)=NNC(=O)Nc1cccc2ccccc12	-	-	0	-	47.8	-	0
COC(=O)C1=C(c2ccc(Cl)c(C(F)(F)F)c2)C[C@@H]2CC[C@H]1N2C(=O)N1CCC(O)(c2ccc(Cl)cc2)CC1	0	0	0	-	0	-	-
COc1ccc(OC(=O)N(C)C[C@H]2OCc3cnnn3CCCC(=O)N([C@H](C)CO)C[C@@H]2C)cc1	-	-	0	-	0	-	-
COc1ccc(CCn2c(O)c(C=Nc3ccc(NC(C)=O)cc3)c(=O)[nH]c2=O)cc1OC	0	0	0	0	-	0	-
C=CCn1c(O)c(C(CC)=NCCN2CCN(C(=S)NC)CC2)c(=O)[nH]c1=O	0	0	0	0	0	0	-
CCc1ccc2c(CN3CC=C(c4ccccc4)CC3)cc(=O)oc2c1	0	0	0	0	0	0	-
O=C1c2ccccc2-n2nnnc2C2c3ccccc3-n3nncc3CN12 (stereo not given)	-	-	-	-	0	-	-
Cc1ccccc1C(=O)N1CC1C (stereo not given)	-	-	0	-	0	-	-
C[C@H]1COc2cccc(N3CCN(C)CC3)c2S(=O)(=O)N1	-	-	-	-	0	-	-
